Test results as given in ChEMBL document CHEMBL1126196, “Improvements in the minimum binding sequence of C5a: examination of His-67” (J Med Chem, 1992).
pEC50, pKi: −log10 of the molar value. Square brackets hold non-standard residues; d marks the D form. Peptide text beside a SMILES is read from it. * marks the point of attachment. His(τ-Me) = Cn1cnc(C[C@H](N)C(=O)O)c1; His(π-Me) = Cn1cncc1C[C@H](N)C(=O)O; Hydrocinnamoyl = O=C(CCc1ccccc1)*; hPhe = N[C@@H](CCc1ccccc1)C(=O)O; Cha = N[C@@H](CC1CCCCC1)C(=O)O; Phg = N[C@H](C(=O)O)c1ccccc1

Key:
[1] = target: T1, C5a anaphylatoxin chemotactic receptor 1 (Homo sapiens, UniProt P21730); experiment: Inhibitory activity against [125I]-rC5a binding to C5a anaphylatoxin chemotactic receptor in human polymorphonuclear leukocyte (PMNL) membranes
T1 sequence (P21730 whole entry): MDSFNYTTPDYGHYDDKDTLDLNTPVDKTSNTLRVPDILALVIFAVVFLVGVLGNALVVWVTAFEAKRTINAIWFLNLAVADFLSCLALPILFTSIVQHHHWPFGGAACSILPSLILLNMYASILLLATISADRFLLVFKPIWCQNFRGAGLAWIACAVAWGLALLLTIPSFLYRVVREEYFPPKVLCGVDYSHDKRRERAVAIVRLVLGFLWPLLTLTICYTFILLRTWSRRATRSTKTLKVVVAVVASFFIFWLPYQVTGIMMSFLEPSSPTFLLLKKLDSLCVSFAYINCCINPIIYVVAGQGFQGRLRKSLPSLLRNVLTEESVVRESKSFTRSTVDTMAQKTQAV
Outline: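 Competition binding on human PMNL membrane fragments, peptides displacing ¹²⁵I-labelled recombinant C5a. Inhibition binding data converted to apparent dissociation constant (Ki) by the Cheng–Prusoff method.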

Cavia porcellus [2] = experiment: In vivo potency by its ability to cause evans blue dye leakage as a marker of increased vascular permeability when injected intradermally in guinea pig; type: functional, organism-based
Homo sapiens [3] = organism: Homo sapiens; experiment: In vitro potency against polymorphonuclear leukocyte (PMNL) chemokinesis; type: functional
Outline: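 PMNL chemokinesis run over half-log concentration steps based on the binding Ki; EC50 obtained by least-squares regression as the concentration giving 50% of that peptide's own maximal response.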

Homo sapiens [4] = organism: Homo sapiens; experiment: In vitro agonist efficacy against polymorphonuclear leukocyte (PMNL) chemokinesis; set-up: concentration or dose not given beside the values
Cavia porcellus [5] = experiment: In vivo agonist efficacy by its ability to cause evans blue dye leakage as a marker of increased vascular permeability when injected intradermally in guinea pig; type: functional; set-up: concentration or dose not given beside the values
Outline: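 Guinea pig, intradermal injection of peptide at a single high concentration; Evans blue dye leakage read as vascular permeability increase, compared with the maximal response to a control rC5a injection included in each test group.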

Row | Compound | pKi [1] | pEC50 (Cavia porcellus [2]) | pEC50 (Homo sapiens [3]) | Activity (Homo sapiens [4]) | Activity (Cavia porcellus [5])
1 | CSCC[C@H](NC(=O)[C@H](CC(=O)O)NC(=O)[C@H](CCCCN)NC(=O)[C@@H](N)Cc1cccs1)C(=O)N[C@@H](CCC(N)=O)C(=O)N[C@@H](CC(C)C)C(=O)NCC(=O)N[C@@H](CCCNC(=N)N)C(=O)O | 5.68 | – | – | – | –
2 | CSCC[C@H](NC(=O)[C@H](CC(=O)O)NC(=O)[C@H](CCCCN)NC(=O)[C@@H](N)Cc1cccs1)C(=O)N[C@@H](CCC(N)=O)C(=O)N[C@@H](CC(C)C)C(=O)NCC(=O)N[C@@H](CCCN=C(N)N)C(=O)O [listing 1 of 2 here] | – | > 3.00 | 6.28 | – | –
3 | CSCC[C@H](NC(=O)[C@H](CC(=O)O)NC(=O)[C@H](CCCCN)NC(=O)[C@@H](N)Cc1cccs1)C(=O)N[C@@H](CCC(N)=O)C(=O)N[C@@H](CC(C)C)C(=O)NCC(=O)N[C@@H](CCCN=C(N)N)C(=O)O [listing 2 of 2 here] | – | – | – | 142% | –
4 | CSCC[C@H](NC(=O)[C@H](CC(=O)O)NC(=O)[C@H](CCCCN)NC(=O)[C@H](N)Cc1cccs1)C(=O)N[C@@H](CCC(N)=O)C(=O)N[C@@H](CC(C)C)C(=O)NCC(=O)N[C@@H](CCCN=C(N)N)C(=O)O | – | – | – | – | 85%
5 | CSCC[C@H](NC(=O)[C@H](CC(=O)O)NC(=O)[C@H](CCCCN)NC(=O)[C@@H](N)Cc1ccccc1)C(=O)N[C@@H](CCC(N)=O)C(=O)N[C@@H](CC(C)C)C(=O)NCC(=O)N[C@@H](CCCN=C(N)N)C(=O)O | 6.59 | > 3.00 | 6.34 | 132% | 60%
6 | CSCC[C@H](NC(=O)[C@H](CC(=O)O)NC(=O)[C@H](CCCCN)NC(=O)[C@H](N)Cc1ccccc1)C(=O)N[C@@H](CCC(N)=O)C(=O)N[C@@H](CC(C)C)C(=O)NCC(=O)N[C@@H](CCCN=C(N)N)C(=O)O | 4.10 | – | 4.10 | 70% | –
7 | CSCC[C@H](NC(=O)[C@H](CC(=O)O)NC(=O)[C@H](CCCCN)NC(=O)[C@@H](N)CC1CCCCC1)C(=O)N[C@@H](CCC(N)=O)C(=O)N[C@@H](CC(C)C)C(=O)NCC(=O)N[C@@H](CCCN=C(N)N)C(=O)O (H-[Cha]KDMQLGR-OH) [listing 1 of 2 here] | – | – | 5.52 | – | –
8 | CSCC[C@H](NC(=O)[C@H](CC(=O)O)NC(=O)[C@H](CCCCN)NC(=O)[C@@H](N)CC1CCCCC1)C(=O)N[C@@H](CCC(N)=O)C(=O)N[C@@H](CC(C)C)C(=O)NCC(=O)N[C@@H](CCCNC(=N)N)C(=O)O (H-[Cha]KDMQLGR-OH) | 4.89 | – | – | – | –
9 | CSCC[C@H](NC(=O)[C@H](CC(=O)O)NC(=O)[C@H](CCCCN)NC(=O)[C@@H](N)CC1CCCCC1)C(=O)N[C@@H](CCC(N)=O)C(=O)N[C@@H](CC(C)C)C(=O)NCC(=O)N[C@@H](CCCN=C(N)N)C(=O)O (H-[Cha]KDMQLGR-OH) [listing 2 of 2 here] | – | – | – | 154% | –
10 | CSCC[C@H](NC(=O)[C@H](CC(=O)O)NC(=O)[C@H](CCCCN)NC(=O)[C@@H](N)Cc1cncn1C)C(=O)N[C@@H](CCC(N)=O)C(=O)N[C@@H](CC(C)C)C(=O)NCC(=O)N[C@@H](CCCN=C(N)N)C(=O)O (H-[His(π-Me)]KDMQLGR-OH) | 3.74 | – | 3.96 | 88% | –
11 | CSCC[C@H](NC(=O)[C@H](CC(=O)O)NC(=O)[C@H](CCCCN)NC(=O)[C@@H](N)Cc1cn(C)cn1)C(=O)N[C@@H](CCC(N)=O)C(=O)N[C@@H](CC(C)C)C(=O)NCC(=O)N[C@@H](CCCNC(=N)N)C(=O)O (H-[His(τ-Me)]KDMQLGR-OH) [listing 1 of 2 here] | 4.24 | – | 4.77 | – | –
12 | CSCC[C@H](NC(=O)[C@H](CC(=O)O)NC(=O)[C@H](CCCCN)NC(=O)[C@@H](N)Cc1cn(C)cn1)C(=O)N[C@@H](CCC(N)=O)C(=O)N[C@@H](CC(C)C)C(=O)NCC(=O)N[C@@H](CCCNC(=N)N)C(=O)O (H-[His(τ-Me)]KDMQLGR-OH) [listing 2 of 2 here] | – | – | – | 90% | –
13 | CSCC[C@H](NC(=O)[C@H](CC(=O)O)NC(=O)[C@H](CCCCN)NC(=O)[C@@H](N)c1ccccc1)C(=O)N[C@@H](CCC(N)=O)C(=O)N[C@@H](CC(C)C)C(=O)NCC(=O)N[C@@H](CCCN=C(N)N)C(=O)O (H-[Phg]KDMQLGR-OH) [listing 1 of 2 here] | 4.51 | – | 5.00 | – | –
14 | CSCC[C@H](NC(=O)[C@H](CC(=O)O)NC(=O)[C@H](CCCCN)NC(=O)[C@@H](N)c1ccccc1)C(=O)N[C@@H](CCC(N)=O)C(=O)N[C@@H](CC(C)C)C(=O)NCC(=O)N[C@@H](CCCN=C(N)N)C(=O)O (H-[Phg]KDMQLGR-OH) [listing 2 of 2 here] | – | – | – | 72% | –
15 | CSCC[C@H](NC(=O)[C@H](CC(=O)O)NC(=O)[C@H](CCCCN)NC(=O)[C@@H](N)CCc1ccccc1)C(=O)N[C@@H](CCC(N)=O)C(=O)N[C@@H](CC(C)C)C(=O)NCC(=O)N[C@@H](CCCN=C(N)N)C(=O)O (H-[hPhe]KDMQLGR-OH) | – | – | 4.82 | 162% | –
16 | CSCC[C@H](NC(=O)[C@H](CC(=O)O)NC(=O)[C@H](CCCCN)NC(=O)[C@@H](N)CCc1ccccc1)C(=O)N[C@@H](CCC(N)=O)C(=O)N[C@@H](CC(C)C)C(=O)NCC(=O)N[C@@H](CCCNC(=N)N)C(=O)O (H-[hPhe]KDMQLGR-OH) | 4.44 | – | – | – | –
17 | CSCC[C@H](NC(=O)[C@H](CC(=O)O)NC(=O)[C@H](CCCCN)NC(=O)CCc1ccccc1)C(=O)N[C@@H](CCC(N)=O)C(=O)N[C@@H](CC(C)C)C(=O)NCC(=O)N[C@@H](CCCN=C(N)N)C(=O)O (Hydrocinnamoyl-KDMQLGR-OH) | – | – | 6.10 | 84% | –
18 | CSCC[C@H](NC(=O)[C@H](CC(=O)O)NC(=O)[C@H](CCCCN)NC(=O)CCc1ccccc1)C(=O)N[C@@H](CCC(N)=O)C(=O)N[C@@H](CC(C)C)C(=O)NCC(=O)N[C@@H](CCCNC(=N)N)C(=O)O (Hydrocinnamoyl-KDMQLGR-OH) | 5.36 | – | – | – | –
19 | Ac-FKDMQLGR-OH [listing 1 of 2 here] | 6.70 | – | 6.36 | – | –
20 | Ac-FKDMQLGR-OH [listing 2 of 2 here] | – | – | – | 76% | –
21 | H-ANISFKDMQLGR-OH | – | > 4.00 | 6.60 | 85% | 69%
22 | H-HKDMQLGR-OH | – | – | 3.96 | 129% | –
23 | H-ISFKDMQLGR-OH | – | > 4.00 | 6.14 | 76% | 54%
24 | H-LRANISFKDMQLGR-OH | 6.09 | > 3.52 | 5.80 | 133% | 116%
